Data published in ChEMBL document CHEMBL1177762, “Identification of a sulfonamide series of CCR2 antagonists” (Bioorg Med Chem Lett, 2010).

Key:
[1] = biological target: T1, C-C chemokine receptor type 2 (Homo sapiens, UniProt P41597); experiment: Antagonist activity at human CCR2 expressed in CHO cells assessed as inhibition of MCP1-induced [35S]-GTPgammaS binding after 3 hrs; type: functional, cell-based
Target sequence in this assay (P41597 whole entry): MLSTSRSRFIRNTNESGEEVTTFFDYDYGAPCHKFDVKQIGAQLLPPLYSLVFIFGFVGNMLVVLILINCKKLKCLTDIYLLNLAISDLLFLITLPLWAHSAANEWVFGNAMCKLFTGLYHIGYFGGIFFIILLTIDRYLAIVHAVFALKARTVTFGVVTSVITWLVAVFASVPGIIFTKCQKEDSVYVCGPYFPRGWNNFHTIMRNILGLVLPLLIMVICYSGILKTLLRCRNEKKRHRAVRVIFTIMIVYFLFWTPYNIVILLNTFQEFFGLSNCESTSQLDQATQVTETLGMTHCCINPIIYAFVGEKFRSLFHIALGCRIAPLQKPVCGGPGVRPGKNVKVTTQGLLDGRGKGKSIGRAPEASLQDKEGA

[2] = biological target: T1, C-C chemokine receptor type 2; experiment: Antagonist activity at CCR2 in human THP1 cells assessed as inhibition of CCL2-induced chemotaxis at 1 uM in presence of 0.1% human serum; type: functional, cell-based; conditions: THP-1
Summary of the method: (§1)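 Boyden chamber (48-well) chemotaxis of THP-1 cells stimulated with CCL2. Foetal bovine serum or human serum was added to the assay buffer.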
Target sequence in this assay (P41597 whole entry, looked up): as the sequence (P41597 whole entry) above

[3] = biological target: T1, C-C chemokine receptor type 2; experiment: Antagonist activity at CCR2 in human THP1 cells assessed as inhibition of CCL2-induced chemotaxis at 1 uM in presence of 1% human serum; type: functional, cell-based; conditions: THP-1; summary of the method: as §1
Target sequence in this assay (P41597 whole entry, looked up): as the sequence (P41597 whole entry) above

[4] = Lipophilicity, log D of the compound; type: physicochemical; conditions: octanol/water
[5] = Oral bioavailability in rat; type: ADME, organism-based; conditions: in vivo
[6] = Half life in iv dosed in rat; type: ADME, organism-based; conditions: in vivo
[7] = Half life in po dosed in rat; type: ADME, organism-based; conditions: in vivo
[8] = Clearance in rat; type: ADME, organism-based; conditions: in vivo
Rattus norvegicus = species: Rattus norvegicus; experiment: Volume of distribution in rat; type: ADME, organism-based; conditions: in vivo
[9] = biological target: Voltage-gated inwardly rectifying potassium channel KCNH2 (Homo sapiens, UniProt Q12809); experiment: Binding affinity to human ERG by fluorescence-polarization binding assay
Sequence of Voltage-gated inwardly rectifying potassium channel KCNH2 (Q12809 whole entry): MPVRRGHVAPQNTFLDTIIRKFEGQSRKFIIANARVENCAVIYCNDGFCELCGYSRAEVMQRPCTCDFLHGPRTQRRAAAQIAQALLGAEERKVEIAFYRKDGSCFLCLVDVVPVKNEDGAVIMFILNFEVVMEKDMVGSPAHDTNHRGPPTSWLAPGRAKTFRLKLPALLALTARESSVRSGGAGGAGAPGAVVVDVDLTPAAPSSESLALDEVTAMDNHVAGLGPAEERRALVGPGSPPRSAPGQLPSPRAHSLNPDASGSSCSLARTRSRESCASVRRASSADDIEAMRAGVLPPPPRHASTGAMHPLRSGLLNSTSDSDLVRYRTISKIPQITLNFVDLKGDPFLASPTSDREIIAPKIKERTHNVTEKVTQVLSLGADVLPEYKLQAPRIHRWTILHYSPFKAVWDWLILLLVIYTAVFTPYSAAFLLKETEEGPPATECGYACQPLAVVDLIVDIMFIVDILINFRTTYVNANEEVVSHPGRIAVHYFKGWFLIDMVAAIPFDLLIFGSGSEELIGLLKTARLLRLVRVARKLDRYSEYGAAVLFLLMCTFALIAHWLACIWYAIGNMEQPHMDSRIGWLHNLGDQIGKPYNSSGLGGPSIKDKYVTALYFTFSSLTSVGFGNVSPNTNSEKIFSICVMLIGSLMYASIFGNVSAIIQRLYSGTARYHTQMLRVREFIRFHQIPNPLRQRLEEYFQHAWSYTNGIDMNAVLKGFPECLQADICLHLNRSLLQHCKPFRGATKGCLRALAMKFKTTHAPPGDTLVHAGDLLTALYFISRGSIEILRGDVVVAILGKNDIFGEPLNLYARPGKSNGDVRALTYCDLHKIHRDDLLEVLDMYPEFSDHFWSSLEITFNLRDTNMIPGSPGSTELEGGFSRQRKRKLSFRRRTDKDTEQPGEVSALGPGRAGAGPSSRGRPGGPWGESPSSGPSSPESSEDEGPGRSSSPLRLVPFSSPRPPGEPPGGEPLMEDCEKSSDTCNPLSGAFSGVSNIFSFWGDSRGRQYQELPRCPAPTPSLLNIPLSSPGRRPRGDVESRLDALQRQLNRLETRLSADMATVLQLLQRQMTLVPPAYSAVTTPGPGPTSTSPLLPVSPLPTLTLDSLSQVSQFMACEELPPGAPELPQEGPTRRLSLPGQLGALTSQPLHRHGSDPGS

Cytochrome P450 1A2 = biological target: T2, Cytochrome P450 1A2 (Homo sapiens, UniProt P05177); experiment: Inhibition of CYP1A2; type: ADME
T2 sequence (P05177 whole entry): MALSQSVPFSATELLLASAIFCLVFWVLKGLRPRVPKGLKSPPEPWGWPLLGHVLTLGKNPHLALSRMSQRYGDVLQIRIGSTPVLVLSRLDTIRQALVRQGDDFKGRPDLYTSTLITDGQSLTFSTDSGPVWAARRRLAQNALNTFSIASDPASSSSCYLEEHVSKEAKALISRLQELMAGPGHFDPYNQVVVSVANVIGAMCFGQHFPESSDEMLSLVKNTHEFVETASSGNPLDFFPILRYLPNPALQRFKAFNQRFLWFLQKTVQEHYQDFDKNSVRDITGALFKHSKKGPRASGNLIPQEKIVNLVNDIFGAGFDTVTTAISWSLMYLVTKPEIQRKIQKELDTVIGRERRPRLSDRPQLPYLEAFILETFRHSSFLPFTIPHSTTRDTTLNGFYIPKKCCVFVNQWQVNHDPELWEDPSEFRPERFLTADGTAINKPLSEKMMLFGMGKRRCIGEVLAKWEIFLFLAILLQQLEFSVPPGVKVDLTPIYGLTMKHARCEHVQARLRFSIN

Cytochrome P450 2C19 = Cytochrome P450 2C19 (Homo sapiens, UniProt P33261); experiment: Inhibition of CYP2C19; type: ADME
Sequence of Cytochrome P450 2C19 (P33261 whole entry): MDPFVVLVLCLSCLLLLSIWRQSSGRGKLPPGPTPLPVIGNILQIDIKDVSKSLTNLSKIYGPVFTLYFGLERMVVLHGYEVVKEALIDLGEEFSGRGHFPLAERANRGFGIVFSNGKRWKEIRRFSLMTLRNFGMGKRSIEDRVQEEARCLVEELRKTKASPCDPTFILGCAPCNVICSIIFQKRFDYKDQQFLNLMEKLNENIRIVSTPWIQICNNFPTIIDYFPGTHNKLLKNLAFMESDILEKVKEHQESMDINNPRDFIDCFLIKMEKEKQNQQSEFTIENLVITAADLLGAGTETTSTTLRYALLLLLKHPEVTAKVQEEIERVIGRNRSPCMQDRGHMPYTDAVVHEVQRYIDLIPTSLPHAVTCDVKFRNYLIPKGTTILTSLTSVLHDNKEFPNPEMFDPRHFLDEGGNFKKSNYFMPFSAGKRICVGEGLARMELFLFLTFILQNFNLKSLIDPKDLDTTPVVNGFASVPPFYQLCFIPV

Cytochrome P450 2C9 = Cytochrome P450 2C9 (Homo sapiens, UniProt P11712); experiment: Inhibition of CYP2C9; type: ADME
Sequence of Cytochrome P450 2C9 (P11712 whole entry): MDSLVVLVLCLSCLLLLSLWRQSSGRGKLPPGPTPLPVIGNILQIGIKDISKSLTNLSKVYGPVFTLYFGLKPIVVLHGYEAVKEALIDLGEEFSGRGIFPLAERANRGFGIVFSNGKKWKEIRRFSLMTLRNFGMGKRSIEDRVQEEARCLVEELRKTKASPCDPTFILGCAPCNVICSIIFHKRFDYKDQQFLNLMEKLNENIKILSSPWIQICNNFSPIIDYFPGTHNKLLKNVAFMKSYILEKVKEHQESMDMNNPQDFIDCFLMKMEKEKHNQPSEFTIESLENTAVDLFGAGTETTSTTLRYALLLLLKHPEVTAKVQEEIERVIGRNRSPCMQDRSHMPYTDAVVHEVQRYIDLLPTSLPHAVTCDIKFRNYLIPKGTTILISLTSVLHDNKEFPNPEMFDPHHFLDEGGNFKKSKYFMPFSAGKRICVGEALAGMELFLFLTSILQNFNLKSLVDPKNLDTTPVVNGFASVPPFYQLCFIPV

Cytochrome P450 2D6 = Cytochrome P450 2D6 (Homo sapiens, UniProt P10635); experiment: Inhibition of CYP2D6; type: ADME
Sequence of Cytochrome P450 2D6 (P10635 whole entry): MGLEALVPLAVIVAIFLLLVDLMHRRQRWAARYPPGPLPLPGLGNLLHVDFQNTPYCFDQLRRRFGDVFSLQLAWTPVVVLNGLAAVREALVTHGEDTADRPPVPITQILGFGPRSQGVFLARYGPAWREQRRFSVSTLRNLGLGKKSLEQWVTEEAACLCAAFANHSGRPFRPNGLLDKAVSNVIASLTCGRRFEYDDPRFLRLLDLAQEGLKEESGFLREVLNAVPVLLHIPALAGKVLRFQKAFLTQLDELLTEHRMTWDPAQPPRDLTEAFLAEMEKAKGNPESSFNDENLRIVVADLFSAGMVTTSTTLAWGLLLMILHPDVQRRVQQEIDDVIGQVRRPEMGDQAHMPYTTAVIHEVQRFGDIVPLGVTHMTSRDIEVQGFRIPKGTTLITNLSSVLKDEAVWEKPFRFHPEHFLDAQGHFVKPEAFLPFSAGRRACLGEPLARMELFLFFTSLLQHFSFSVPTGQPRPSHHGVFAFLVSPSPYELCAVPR

Cytochrome P450 3A4 = Cytochrome P450 3A4 (Homo sapiens, UniProt P08684); experiment: Inhibition of CYP3A4; type: ADME
Sequence of Cytochrome P450 3A4 (P08684 whole entry): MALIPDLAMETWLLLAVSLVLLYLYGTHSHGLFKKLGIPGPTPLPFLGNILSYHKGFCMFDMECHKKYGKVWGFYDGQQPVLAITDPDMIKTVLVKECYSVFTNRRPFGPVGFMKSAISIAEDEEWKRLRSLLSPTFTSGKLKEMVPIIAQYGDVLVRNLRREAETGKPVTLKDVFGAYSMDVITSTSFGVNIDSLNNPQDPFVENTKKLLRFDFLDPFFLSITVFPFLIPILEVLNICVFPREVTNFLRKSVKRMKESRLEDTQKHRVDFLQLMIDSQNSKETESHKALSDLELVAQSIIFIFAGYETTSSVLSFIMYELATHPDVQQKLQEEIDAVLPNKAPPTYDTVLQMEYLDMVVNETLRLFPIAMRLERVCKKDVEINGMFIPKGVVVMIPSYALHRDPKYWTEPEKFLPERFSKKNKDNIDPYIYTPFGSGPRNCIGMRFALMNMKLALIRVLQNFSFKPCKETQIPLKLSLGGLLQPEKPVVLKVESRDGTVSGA

[10] = biological target: T3, C-C chemokine receptor type 4 (Homo sapiens, UniProt P51679); experiment: Antagonist activity at CCR4; type: functional
T3 sequence (P51679 whole entry): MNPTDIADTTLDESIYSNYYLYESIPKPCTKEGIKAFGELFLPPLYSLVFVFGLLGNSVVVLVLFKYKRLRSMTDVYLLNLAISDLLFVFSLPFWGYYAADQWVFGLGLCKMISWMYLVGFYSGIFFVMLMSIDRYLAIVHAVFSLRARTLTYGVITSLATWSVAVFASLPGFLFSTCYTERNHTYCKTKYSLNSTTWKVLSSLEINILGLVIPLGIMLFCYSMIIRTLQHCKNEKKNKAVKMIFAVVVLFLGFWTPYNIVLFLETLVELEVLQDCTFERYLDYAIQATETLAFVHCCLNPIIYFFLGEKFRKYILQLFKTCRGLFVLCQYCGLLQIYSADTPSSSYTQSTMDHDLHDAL

[11] = biological target: T4, C-C chemokine receptor type 5 (Homo sapiens, UniProt P51681); experiment: Antagonist activity at CCR5; type: functional
[12] = biological target: T1, C-C chemokine receptor type 2; experiment: Inhibition of CCR2-mediated chemotaxis in human THP1 cells assessed as half life of reversibility at 10 uM after assay buffer exchange; type: cell-based; conditions: THP-1
Summary of the method: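 THP-1 cells were preincubated with compound at 10 µM for 30 min. The assay buffer was then exchanged and CCL2-driven chemotaxis was stimulated periodically to generate a reversibility curve. The half-life of reversibility was taken from this curve.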
Target sequence in this assay (P41597 whole entry, looked up): as the sequence (P41597 whole entry) above

[13] = biological target: T5, C-C chemokine receptor type 1 (Homo sapiens, UniProt P32246); experiment: Antagonist activity at human CCR1 assessed as inhibition of MIP-1-alpha-induced [35S]-GTPgammaS binding after 3 to 4 hrs; type: functional
T5 sequence (P32246 whole entry): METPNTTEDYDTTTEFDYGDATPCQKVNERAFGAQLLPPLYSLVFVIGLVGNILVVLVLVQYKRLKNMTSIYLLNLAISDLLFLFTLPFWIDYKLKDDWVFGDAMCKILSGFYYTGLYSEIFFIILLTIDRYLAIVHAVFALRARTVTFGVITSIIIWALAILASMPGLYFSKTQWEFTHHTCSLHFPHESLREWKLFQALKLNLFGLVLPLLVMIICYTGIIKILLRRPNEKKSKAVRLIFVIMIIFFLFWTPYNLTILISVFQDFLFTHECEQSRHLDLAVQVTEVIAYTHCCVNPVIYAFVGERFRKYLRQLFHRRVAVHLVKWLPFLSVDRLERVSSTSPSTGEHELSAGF

[14] = biological target: C-C chemokine receptor type 2 (Mus musculus, UniProt P51683); experiment: Antagonist activity at mouse CCR2; type: functional
Sequence of C-C chemokine receptor type 2 (Mus musculus, UniProt P51683) (P51683 whole entry): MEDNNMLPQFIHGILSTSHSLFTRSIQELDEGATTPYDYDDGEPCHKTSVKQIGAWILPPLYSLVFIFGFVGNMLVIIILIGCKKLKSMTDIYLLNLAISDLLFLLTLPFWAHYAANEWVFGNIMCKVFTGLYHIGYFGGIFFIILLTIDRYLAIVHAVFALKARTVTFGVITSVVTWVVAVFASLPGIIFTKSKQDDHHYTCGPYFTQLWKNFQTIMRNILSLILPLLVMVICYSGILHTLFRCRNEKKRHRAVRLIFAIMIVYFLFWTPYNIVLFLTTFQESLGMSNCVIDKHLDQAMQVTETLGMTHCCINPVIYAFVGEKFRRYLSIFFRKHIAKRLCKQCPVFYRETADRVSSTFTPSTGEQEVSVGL

[15] = biological target: T4, C-C chemokine receptor type 5; experiment: Antagonist activity at CCR5 at 10 uM; type: functional; parameters: scale not given: the % may be the effect or the level left
Target sequence in this assay (P51681 whole entry, looked up): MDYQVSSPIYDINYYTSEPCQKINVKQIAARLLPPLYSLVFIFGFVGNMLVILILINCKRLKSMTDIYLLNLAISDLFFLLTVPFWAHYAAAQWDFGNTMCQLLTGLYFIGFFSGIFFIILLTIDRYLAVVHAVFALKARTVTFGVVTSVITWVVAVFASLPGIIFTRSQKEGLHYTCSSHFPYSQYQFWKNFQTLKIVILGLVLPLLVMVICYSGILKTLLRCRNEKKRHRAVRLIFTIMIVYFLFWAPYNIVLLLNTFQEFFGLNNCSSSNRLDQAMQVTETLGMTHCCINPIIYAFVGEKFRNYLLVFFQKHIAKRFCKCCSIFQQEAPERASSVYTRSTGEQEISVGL

[16] = biological target: C-C chemokine receptor type 1 (Homo sapiens) (UniProt P32246); experiment: Antagonist activity at human CCR1
[17] = biological target: T1, C-C chemokine receptor type 2; experiment: Antagonist activity at CCR2 in human THP1 cells assessed as inhibition of CCL2-induced chemotaxis at 10 uM in presence of 1% human serum; type: functional, cell-based; conditions: THP-1; summary of the method: as §1
Target sequence in this assay (P41597 whole entry, looked up): as the sequence (P41597 whole entry) above

O=C(O)c1ccccc1Oc1ncc(Cl)cc1NS(=O)(=O)c1ccc(Cl)c(Cl)c1
Ki [1]: 1.26 nM | inhibition [2]: 67% | inhibition [3]: 37% | logD [4]: 0.8 | bioavailability [5]: 97% | half-life [6]: 4.5 h | half-life [7]: 4.5 h | clearance [8]: 0.71 mL/min/kg | Vd (Rattus norvegicus): 0.12 L/kg | IC50 [9]: > 31600 nM | IC50 (Cytochrome P450 1A2): 39800 nM | IC50 (Cytochrome P450 2C19): 39800 nM | IC50 (Cytochrome P450 2C9): 21400 nM | IC50 (Cytochrome P450 2D6): 100000 nM | IC50 (Cytochrome P450 3A4): 100000 nM | Ki [10]: 794 nM | IC50 [11]: 251 nM | T1/2 [12]: 4.67 h

CS(=O)(=O)Nc1cc(Cl)ccc1Oc1ccccc1C(=O)O
Ki [1]: 398 nM

O=C(O)c1ccccc1Oc1ccccc1NS(=O)(=O)c1ccc(Cl)cc1
Ki [1]: 251 nM | Ki [13]: 316 nM | Ki [14]: 2000 nM

O=C(NCCO)c1ccccc1Oc1ncc(Cl)cc1NS(=O)(=O)c1ccc(Cl)c(Cl)c1
Ki [1]: 25.1 nM | inhibition [2]: 31% | inhibition [3]: 0% | logD [4]: 2.1 | bioavailability [5]: 37% | half-life [6]: 1.1 h | clearance [8]: 13 mL/min/kg | Vd (Rattus norvegicus): 0.47 L/kg | IC50 [9]: > 63100 nM | Ki [10]: 1580 nM | Activity [15]: < 10%

O=C(O)c1ccc(Oc2ncc(Cl)cc2NS(=O)(=O)c2ccc(Cl)c(Cl)c2)cc1
Ki [1]: 3.16 nM | logD [4]: 0.4

Cc1cccc(NS(=O)(=O)c2ccc(Cl)cc2)c1Oc1ccccc1C(=O)O
Ki [1]: > 3160 nM | Ki [16]: > 3160 nM

O=C(O)c1ccccc1Oc1ccc(C(F)(F)F)cc1NS(=O)(=O)c1ccc(Cl)cc1
Ki [1]: 794 nM | Ki [13]: 501 nM | Ki [14]: 1580 nM

CS(=O)(=O)c1ccc(Oc2ccccc2C(=O)O)c(NS(=O)(=O)c2ccc(Cl)cc2)c1
Ki [1]: > 3160 nM

O=S(=O)(Nc1cc(Cl)cnc1Oc1cccnn1)c1ccc(Cl)c(Cl)c1
Ki [1]: 200 nM

N#Cc1ccc(Oc2ncc(Cl)cc2NS(=O)(=O)c2ccc(Cl)c(Cl)c2)cn1
Ki [1]: 15.8 nM | logD [4]: 2.12

O=C(O)c1ccccc1Oc1cnccc1NS(=O)(=O)c1ccc(Cl)c(Cl)c1
Ki [1]: 50.1 nM | inhibition [2]: 15% | inhibition [3]: 0%

O=C(O)c1cccc(Oc2ncc(Cl)cc2NS(=O)(=O)c2ccc(Cl)c(Cl)c2)c1
Ki [1]: 1.58 nM | inhibition [2]: 42% | inhibition [3]: 33% | logD [4]: 0.44

Cc1ncccc1Oc1ncc(Cl)cc1NS(=O)(=O)c1ccc(Cl)c(Cl)c1
Ki [1]: 10 nM | inhibition [2]: 72% | inhibition [3]: 50% | logD [4]: 2.7 | bioavailability [5]: 75% | half-life [6]: 0.8 h | half-life [7]: 2.3 h | clearance [8]: 4.3 mL/min/kg | Vd (Rattus norvegicus): 0.34 L/kg | IC50 [9]: > 31600 nM | IC50 (Cytochrome P450 1A2): > 100000 nM | IC50 (Cytochrome P450 2C19): 22400 nM | IC50 (Cytochrome P450 2C9): 1350 nM | IC50 (Cytochrome P450 2D6): > 100000 nM | IC50 (Cytochrome P450 3A4): 19500 nM | Ki [10]: 1260 nM | Activity [15]: 40%

O=C(O)c1ccccc1Oc1ccc(F)cc1NS(=O)(=O)c1ccc(Cl)cc1
Ki [1]: 39.8 nM | inhibition [17]: 52% | Ki [16]: 251 nM

O=C(O)c1ccccc1Oc1ncncc1NS(=O)(=O)c1ccc(Cl)c(Cl)c1
Ki [1]: 398 nM

O=S(=O)(Nc1cc(Cl)cnc1Oc1cncc(Cl)c1)c1ccc(Cl)c(Cl)c1
Ki [1]: 12.6 nM | inhibition [2]: 55% | inhibition [3]: 0% | logD [4]: 3.1 | bioavailability [5]: 58% | half-life [6]: 1.2 h | clearance [8]: 2.4 mL/min/kg | Vd (Rattus norvegicus): 0.2 L/kg | IC50 (Cytochrome P450 1A2): > 100000 nM | IC50 (Cytochrome P450 2C19): 6610 nM | IC50 (Cytochrome P450 2C9): 1070 nM | IC50 (Cytochrome P450 2D6): > 100000 nM | IC50 (Cytochrome P450 3A4): 437 nM
